From ChEMBL document CHEMBL4513216, “Probing the Open Global Health Chemical Diversity Library for Multistage-Active Starting Points for Next-Generation Antimalarials” (ACS Infect Dis, 2020) come the findings set out here.

Structures are written as SMILES.

This data set is described as follows: Toxicity liver stage against HepG2, at 10uM. In kind it is cell-based. The arrangement: test concentration 10 uM, cell line HepG2-A16-CD81EGFP. The settings on record: human, HepG2-A16-CD81EGFP cells; read-out: INHIBITION
The method in brief:
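Uninfected HepG2-A16-CD81EGFP cells, 3 × 10^3 per well, 1536-well, plated on prespotted compound at 10 μM final, parasite-free screening media added to match infected plates; puromycin 10 μM positive, DMSO 0.5% negative; run in parallel with 48 h PbLuc assay at 37 °C, 5% CO2; viability by CellTiter-Glo luminescence, normalized to controls.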

In the case of `O=C1N(c2ccsc2)CCC12CCCN(Cc1cccnc1)C2` (stereo not given), the cytotoxicity at 10 µM is -128%.

Consider `Cc1noc(C)c1CN1CCN(Cc2nccn2C)CC1`, for which the cytotoxicity at 10 µM is -4.93%.

As for `CC(C)OCCCNC(=O)[C@@]12CNC[C@@H]1CN(S(C)(=O)=O)C2`, the cytotoxicity at 10 µM amounted to 6.99%.

Regarding `Cc1ccc(NCc2nc3n(n2)CCCCC3)c(C)c1`, the cytotoxicity at 10 µM was 4.7%. For `CCN(Cc1ccncc1)CC1(O)CCN(C(=O)c2cccc(C)c2)C1` (stereo not given), the cytotoxicity at 10 µM was -25.1%. Next, `COc1ccccc1NC(=O)NCC(O)(c1ccccc1)C1CC1` (stereo not given): -19.5%; `O=C1CC(c2ccco2)c2sc(C(=O)O)c(-c3ccccc3)c2N1` (stereo not given): 19.1%.

As for `Cc1cc(NC(=O)N2CCCC2CN2CCOCC2)nn1C` (stereo not given), the cytotoxicity at 10 µM worked out at 1.63%. Next, `CCCOc1cc(C)ccc1NC(=O)NCCNC(=O)C(C)C`: 8.31%; `CC(C)CN1CC2(CCN(C(=O)C3CSC(C)(C)C(=O)N3)CC2)CC1=O` (stereo not given): 4.79%; `O=C(Cn1nnn(-c2cccs2)c1=O)N(CC1CCOC1)C1CC1` (stereo not given): -39.9%. As for `COCCNC(=O)CCn1ncc2c(Cl)cccc21`, the figure is 10.5%; as for `c1ccc(OCc2cscn2)c(CNC2CCc3ncnn3C2)c1` (stereo not given), -9.42%. Next, `CN(c1ncccc1C#N)C1CCN(Cc2ccncc2)CC1`: -2.86%. Consider `O=C(C1CCC2(CCN(CC3CCOCC3)CC2)O1)N1CCCC1` (stereo not given), for which the cytotoxicity at 10 µM worked out at 1.91%. Next, `CC(C)C(=O)N1CC[C@H]2N(C)CC[C@@]2(C(=O)Nc2cccnc2)CC1`: -121%; `O=C(NCCC1CN(Cc2cccnc2)CCO1)c1ccsc1` (stereo not given): -8.03%. As for `CCN1CCOCC12CCN(c1nccs1)CC2`, the cytotoxicity at 10 µM is -107%. Next, `O=C1N(Cc2ccc(F)c(F)c2)CCCC1(O)CNCc1ccccn1` (stereo not given): -2.63%; `Nc1ncccc1CN1C[C@@H](C(=O)O)[C@H](c2cccc(F)c2)C1`: -11.1%.

Regarding `O=C(CCc1ccccc1Br)N1CC(S(=O)(=O)C2CCCCC2)C1`, the cytotoxicity at 10 µM is -1.36%. Next, `CCc1cn[nH]c1C1CCCN(C(=O)c2ncoc2C(C)C)C1` (stereo not given): 1.86%; `CCS(=O)(=O)N1CC[C@H]2CO[C@H](CN(C)C)[C@H]2C1`: -72%; `CS(=O)(=O)N1CC[C@H]2O[C@@H](C(=O)NCc3ccco3)CC[C@H]21`: 4.23%. As for `CCc1nnsc1C(=O)NC1CCN(c2ccccn2)CC1`, the figure is -2.49%; as for `CN(Cc1ccccc1O)CC1CCCN(CCc2ccc(Cl)cc2)C1` (stereo not given), -10.1%; as for `Cc1ccc2cc(C(=O)N3CCCN(C)CC3)ccc2n1`, -54.3%. For the compound `CSc1cccc(CNC(=O)C2CC(=O)N(C3CC3)C2)c1` (stereo not given), the cytotoxicity at 10 µM was -12.3%. Next, `Cc1nonc1N1CCN(Cc2nc(CC3CC3)no2)CC1`: 9.34%; `Cc1cc(NC2CC3(CCN(Cc4cscn4)C3)C2)ncn1` (stereo not given): -2.13%; `Cc1cc(NC2CCN(CC3CCCO3)CC2)n2nc(C)c(C)c2n1` (stereo not given): 8.96%.

Consider `Cc1cccc(COC[C@H]2CC[C@H]3[C@H](CCN3Cc3ccco3)O2)n1`, for which the cytotoxicity at 10 µM is -172%. As for `CN1CCN(C(=O)c2cc(C#N)cs2)c2ccccc2C1`, the figure is 10.2%; as for `CC(C)CN1C[C@@H]2OCC(=O)N(c3ccccc3)[C@@H]2C1`, 1.08%; as for `CCC(C(=O)Nc1ccc2c(C)n[nH]c2c1)N1CCCC1=O` (stereo not given), -48.9%. As for `COC(=O)c1ccc(Cl)c(NS(=O)(=O)c2cnn(C)c2)c1`, the figure is 0.214%; as for `N[C@H]1CN(C(=O)c2ccc3[nH]c(=O)c(=O)[nH]c3c2)C[C@@H]1c1ccccc1`, 2.19%.

In the case of `COc1ccc(CNCc2ccnc(N3CCCC3)c2)c(OC)c1`, the cytotoxicity at 10 µM turned out to be 3.45%. Next, `CCCn1ccnc1CN1C[C@@H](NC(C)=O)[C@H](c2ccc(C)cc2)C1`: 1.9%; `CNC(=O)C1CN(C(=O)c2ccccc2)Cc2cn(C)nc21` (stereo not given): -1.5%; `CS(=O)(=O)CC1(CNc2cc(C#N)c3cc(Cl)ccc3n2)CC1`: -4.06%. Next, `Cc1nc(-c2ccccc2)cc2nn(CC(N)=O)c(=O)n12`: 0.301%. As for `COc1ccc(CCNC(C)c2ccc3[nH]c(=O)[nH]c3c2)cc1OC` (stereo not given), the figure is -16.8%; as for `O=C(N[C@@H]1CN(Cc2ccc3[nH]ccc3c2)C[C@H]1O)c1cscn1`, -7.11%. As for `Cc1cccc(C2CCCN(S(=O)(=O)c3cccnc3)C2)n1` (stereo not given), the cytotoxicity at 10 µM was found to be 4.05%. Next, `Cn1ccnc1CN1CCN(CCOc2ccccc2F)CC1`: -10.9%.

Turning to `Cc1cc(CN2CCN(C(=O)NCc3ccco3)CC2)no1`, the cytotoxicity at 10 µM is -14.8%. With `CC(NC1(CNS(=O)(=O)N(C)C)CCCC1)c1ccccc1` (stereo not given), the cytotoxicity at 10 µM was -5.01%. Next, `Cc1ccc(NC2CCN(C(=O)CCn3nc(C)cc3C)CC2)nn1`: -9.66%; `N#CC1(C(=O)N2C[C@@H]3CC[C@H]2CN(Cc2cscn2)C3)CCOCC1`: 2.39%.

On to `CS(=O)(=O)c1ccc(-c2cnc(C3CCCN3)cn2)cc1` (stereo not given), for which the cytotoxicity at 10 µM was -1.71%.

As for `CC(=O)N1CC[C@H]2CC(=O)N(C3CCCCC3)CC[C@H]2C1`, the cytotoxicity at 10 µM stood at 0.325%.

For the compound `CCN(Cc1ccc2c(c1)OCO2)C(=O)NCc1nc(C)cs1`, the cytotoxicity at 10 µM amounted to 7.47%. Next, `CC(C)c1ccc(OCCC(=O)N2CCC(C(=O)N(C)C)CC2)cc1`: -17.5%; `CCOCC(O)CN1CCN(C(=O)c2ccccc2F)CC1` (stereo not given): -2.15%; `COc1ccc(CN(C)C(=O)c2nnc(CN(C)C)o2)cc1`: -3.42%. Next, `Cc1noc(-c2ccc(Oc3cccc(CN4CCCC4)c3F)nc2)n1`: -6.03%; `c1ccc(-c2noc(CN3CCc4c(ncn4C4CC4)C3)n2)nc1`: -5.11%. Next, `CN(C)c1nc2c(c(N3CCC(O)CC3)n1)CN(CC1CCOC1)CC2` (stereo not given): -0.473%; `CCn1nc(C)cc1NC(=O)CCn1nc(C)c(Br)c1C`: 10.8%; `CC(C(=O)N1CCC(c2[nH]ncc2-c2ccccc2)CC1)n1cncn1` (stereo not given): -0.815%.

As to `CCOCC1CN(C(=O)c2cnoc2C)Cc2cn(CC3CC3)nc21` (stereo not given), the cytotoxicity at 10 µM is 17%. As for `N#CCCCOc1cccnc1NC(=O)CCC1CCCC1`, the figure is -2.08%. Next, `Cn1cccc1C(=O)N1C[C@H]2CN(CC3CC3)C(=O)[C@H]2C1`: -103%; `NC1CCCCN(Cc2ccccc2CS(=O)(=O)c2ccccc2)C1` (stereo not given): -20.9%; `Cc1ccc(CNC(=O)c2nc3c(o2)CN(c2ncccn2)C3)o1`: -5.58%. As for `CC(Nc1cccc2c1OCCO2)C(=O)Nc1ccc(S(N)(=O)=O)cc1` (stereo not given), the cytotoxicity at 10 µM was -3.93%. As for `CCN1CCO[C@@H]2CN(C(=O)c3cocn3)C[C@@H]2C1`, the figure is 0.933%; as for `CCn1nc(C)c(CCNC(=O)C2CCCN(C3CCCC3)C2)c1C` (stereo not given), -9.34%. For the compound `COC(=O)C(NC(=O)CCOC(C)C)c1cc(F)ccc1F` (stereo not given), the cytotoxicity at 10 µM is -4.11%.

Regarding `N#Cc1cc(Br)ccc1NC1CCN(CC(N)=O)CC1`, the cytotoxicity at 10 µM is 5.23%. Next, `CN(C)c1cc2c(nn1)CCN(C(=O)Cc1ccc3c(c1)CCO3)C2`: 5.71%; `Cn1ncc2ccc(C3CCCN(C(=O)Cc4cccs4)C3)nc21` (stereo not given): 10%.

In the case of `CCCS(=O)(=O)CC(=O)Nc1ccsc1`, the cytotoxicity at 10 µM was -5.61%. As for `Cn1nc(C2CN(C(=O)c3ccncc3)C2)c2nccnc21`, the figure is -8.8%; as for `Cc1cc(C(=O)NCC(F)(F)F)c2c(C3CCCN3)noc2n1` (stereo not given), 6%; as for `O=C(Nc1ccccn1)N(CCO)Cc1ccccc1Br`, -14.4%. As for `O=C(NCCc1noc(C2CCCO2)n1)c1cn2ccsc2n1` (stereo not given), the figure is -4.4%; as for `CC(C)CN1CCS(=O)(=O)[C@@H]2CCN(S(=O)(=O)CC(C)C)CC[C@@H]21`, 11.3%. For the compound `Cn1cc2ncn(CCCOc3cccnc3)c(=O)c2n1`, the cytotoxicity at 10 µM was -5.18%. Next, `NC(=O)CNC(=O)c1cc(Cn2cnc3ccccc32)[nH]n1`: -4.2%; `Cc1nccc(N2CCC(Cc3cccc(C(=O)O)c3)CC2)n1`: -135%. Next, `CN1CCC(c2nnc(CN3CCOCC3)n2C)CC1`: -1.16%; `CCc1nc(Cn2c(=O)c3c(C(F)(F)F)cc(C)nc3n2C)no1`: 2.58%; `c1cc2cc[nH]c2c(CC2CN(Cc3cncs3)C2)n1`: -0.54%. Next, `Cc1noc(C)c1CN1CCCC2(C1)CN(Cc1nccn1C)CCO2` (stereo not given): 7.69%; `CNc1nc(CNC(=O)Nc2cccc(F)c2)cs1`: -5.45%; `Cc1nccc([C@H]2C[C@@H]3CCN(C(=O)c4c(C)noc4C)C[C@H]3O2)n1`: -83.3%. `CCc1cnccc1C(=O)NC1CCN(Cc2ccccc2F)CC1`: the cytotoxicity at 10 µM is -4.35%. `CNc1ncc(CN(C)C(=O)[C@@]23CNC[C@@H]2CN(C(=O)C2CC2)C3)cn1`: the cytotoxicity at 10 µM worked out at 4.67%.

With `CCS(=O)(=O)c1ncc(CN(C)Cc2ccccn2)n1CCOC`, the cytotoxicity at 10 µM was -13.3%. As for `CCCOc1ccc(CCC(=O)Nc2nonc2C)cc1`, the figure is -7.24%. Next, `Cc1cc(CN2CCCn3nc(CCC(=O)O)cc3C2)ccc1F`: 2.28%; `CC(=O)c1cccc(NC(=O)Cn2cc(I)cn2)c1`: -1.87%.

On to `NC(=O)c1cccc(CC2CCN(C(=O)CCc3cccc(F)c3)C2)c1` (stereo not given), for which the cytotoxicity at 10 µM was -3.75%.
